Data on 33 compounds can be found in ChEMBL document CHEMBL3865814, “Chemical Constituents Isolated from the Root Bark of Cudrania tricuspidata and Their Potential Neuroprotective Effects” (J Nat Prod, 2016).

Common to all, as to type: functional, cell-based
Test [1] can be described thus: Neuroprotective activity in human SH-SY5Y cells assessed as reduction in oxygen glucose deprivation-induced cell death incubated for 16 hrs under hypoxic condition followed by incubation for 24 hrs under normoxic condition by MTT assay. The method in brief: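 After 24 h plating (2 × 10^4/well, DMEM with 10% FBS and glucose), medium was switched to serum- and glucose-free RPMI and samples or vehicle added. Cells were held 16 h under 95% N2/5% CO2, then reoxygenated 24 h in RPMI with 10% FBS and glucose at 37 °C. Viability was by MTT at A540. EC50 is half-maximal protection, mean of triplicates.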

Test [2] in a line: Neuroprotective activity in human SH-SY5Y cells assessed as reduction in 6-OHDA-induced cell death measured after 24 hrs by MTT assay. A digest of the protocol:
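Cells were seeded at 2 × 10^4 per well and grown 24 h in DMEM with 10% heat-inactivated FBS at 37 °C under 5% CO2. They were then co-treated with graded sample concentrations and 100 μM 6-OHDA for 24 h. Viability was by MTT (0.5 mg/mL, 4 h, 37 °C), DMSO solubilization and A540. EC50 is half-maximal protection, mean of triplicate determinations.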

A short description of test [3]: Neuroprotective activity in human SH-SY5Y cells assessed as reduction in 1-methyl-4-phenylpyridinium ion-induced cell death after 48 hrs by MTT assay. A digest of the protocol:
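SH-SY5Y cells in DMEM with 10% heat-inactivated FBS and 1% penicillin/streptomycin were seeded at 2 × 10^4 cells/well for 24 h, then exposed to 2 mM MPP+ for 48 h. MTT (0.5 mg/mL in PBS) was added for 4 h at 37 °C, formazan dissolved in DMSO and absorbance read at 540 nm. EC50 is the concentration giving half-maximal protection, mean of triplicates.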
Background: Tetrazolium dyes change colour on reduction, which living cells bring about.

On to `C=C1CC[C@H](O)C(C)(C)[C@@H]1CC/C(C)=C/CC/C=C(\C)CC/C=C(\C)CCC=C(C)C`, for which the results for the EC50 in test [1], in test [2] and in test [3] were 6.5 µM, 7.2 µM and greater than 50 µM, respectively.

Consider `CC(C)=CCc1c(O)c(O)cc2c(=O)c3c4c(c(O)cc3oc12)C(C)(C)C(C)O4` (stereo not given), for which the EC50 (in general, the concentration needed to bring the measured effect to its halfway point) in test [1] was 34.9 µM; in test [3] it was greater than 50 µM.

`CC1Oc2cc3oc4c5c(c(O)cc4c(=O)c3c(O)c2C1(C)C)OC(C)(C)C(O)C5` (stereo not given): the EC50 in test [1] was 23.6 µM; in test [3], greater than 50 µM.

Regarding `C=CC(C)(C)c1c(OC)cc(O)c2c(=O)c3c(CC(O)C(=C)C)c(O)c(O)cc3oc12` (stereo not given), the EC50 in test [1] is 2.9 µM; in test [3], greater than 50 µM.

Regarding `CC(C)=CCc1c2c(c(O)c3c(=O)c4ccc(O)c(O)c4oc13)C(C)(C)C(C)O2` (stereo not given), the figures for the EC50 in test [1] and in test [3] were 17.2 µM and greater than 50 µM, respectively.

With `O=c1ccoc2cc(O)cc(O)c12`, the EC50 in test [2] is 1.9 µM.

In the case of `CC1(C)CCc2cc(C3CC(=O)c4c(O)cc5c(c4O3)CCC(C)(C)O5)c(O)cc2O1` (stereo not given), the EC50 in test [2] is 9.1 µM.

`C=C(C)C(=O)Cc1c(OC)c(O)cc2oc3c4c(cc(O)c3c(=O)c12)OC(CO)C4(C)C` (stereo not given): the EC50 in test [1] was 13.2 µM; in test [3], greater than 50 µM.

Consider `CC1(C)C=Cc2c(c(O)cc3c(=O)c4c(O)c5c(cc4oc23)OC(CO)C5(C)C)O1` (stereo not given), for which the EC50 in test [1] is 11.2 µM; in test [3], greater than 50 µM.

For the compound `COCc1ccc(O)cc1`, the EC50 in test [1] is 7.9 µM; in test [3] it was greater than 50 µM.

Take `CC1Oc2cc3oc4c5c(c(O)cc4c(=O)c3c(O)c2C1(C)C)OC(C(C)(C)O)C5` (stereo not given): the concentration for a half-maximal effect (EC50) is 6 µM in test [1] and greater than 50 µM in test [3].

With `C=CC(C)(C)c1c(OC)cc(O)c2c(=O)c3c(cc(O)c4oc(C(C)(C)O)cc43)oc12`, the EC50 in test [1] is greater than 50 µM; in test [3], 10.3 µM.

Regarding `C=CC(C)(C)c1c(O)cc(O)c2c(=O)c3c4c(c(O)cc3oc12)O[C@@H](C(C)(C)O)C4`, the concentration for a half-maximal effect (EC50) in test [1] was 12.2 µM; in test [3], greater than 50 µM.

Take `CC1Oc2cc(O)c3c(=O)c4c5c(c(O)cc4oc3c2C1(C)C)OC(C)(C)C=C5` (stereo not given): the EC50 in test [1] is 3.5 µM; in test [3] it was greater than 50 µM.

Take `C=C(C)C(O)Cc1c(OC)c(O)cc2oc3c4c(cc(O)c3c(=O)c12)OC(CO)C4(C)C` (stereo not given): the results for the EC50 in test [1] and in test [3] were 28.5 µM and greater than 50 µM, respectively.

`CC1(C)C=Cc2c(c(O)cc3oc4c5c(cc(O)c4c(=O)c23)OC(CO)C5(C)C)O1` (stereo not given): the EC50 was 8.9 µM in test [1] and greater than 50 µM in test [3].

In the case of `COc1c(C(C)=O)ccc2c1C=CC(C)(C)O2`, the figures for the EC50 in test [1] and in test [3] were 22.3 µM and greater than 50 µM, respectively.

As to `C=CC(C)(C)c1c(O)cc(O)c2c(=O)c3c4c(c(O)cc3oc12)OC(C)(C)C=C4`, the EC50 was 33.3 µM in test [1] and greater than 50 µM in test [3].

With `C[C@H]1[C@H](C)CC[C@]2(C)CC[C@]3(C)C(=CC[C@@H]4[C@@]5(C)CC[C@H](O)C(C)(C)[C@@H]5CC[C@]43C)[C@H]12`, the EC50 in test [1] is 13.3 µM; in test [3] it was greater than 50 µM.

On to `O=Cc1ccc(O)cc1` [4-HYDROXYBENZALDEHYDE], for which, in test [2], the EC50 is 30.2 µM.

Turning to `C=C(C)[C@@H]1CC[C@]2(C(=O)O)CC[C@]3(C)[C@H](CC[C@@H]4[C@@]5(C)CC[C@H](O)C(C)(C)[C@@H]5CC[C@]43C)[C@@H]12` [BETULINIC ACID], the half-maximal effective concentration (EC50) in test [3] was found to be 4.3 µM.

On to `NCCC(=O)N[C@@H](Cc1c[nH]cn1)C(=O)O` [CARNOSINE], for which the EC50 in test [1] was 3 µM.

With `CC(C)=CC1Oc2cc(O)ccc2-c2oc3cc4c(c(O)c3c(=O)c21)C=CC(C)(C)O4` (stereo not given) [CUDRAFLAVONE A], the EC50 in test [1] is 13.5 µM; in test [2], 15.5 µM; in test [3], greater than 50 µM.

Turning to `CC(C)=CCc1c(O)c(O)cc2oc3c4c(cc(O)c3c(=O)c12)OC(C)C4(C)C` (stereo not given) [CUDRATRICUSXANTHONE J], the EC50 in test [1] is greater than 50 µM; in test [3], 8.1 µM.

For the compound `C=CC(C)(C)c1c(OC)cc(O)c2c(=O)c3c(CC=C(C)C)c(O)c(O)cc3oc12` [CUDRAXANTHONE D], the EC50 in test [1] was 4.8 µM; in test [3], greater than 50 µM.

With `COc1cc(/C=C/C(=O)CC(=O)/C=C/c2ccc(O)c(OC)c2)ccc1O` [CURCUMIN], the half-maximal effective concentration (EC50) in test [2] was found to be 6.2 µM.

For `CC(C)=CCc1cc2ccc(=O)oc2cc1O` [DEMETHYLSUBEROSIN], the results for the EC50 in test [1] and in test [3] were 8.6 µM and 0.2 µM, respectively.

Turning to `CC1(C)CC[C@]2(C)CC[C@]3(C)[C@H]4CC=C5[C@@H](CC[C@H](O)C5(C)C)[C@]4(C)CC[C@@]3(C)[C@@H]2C1` [GLUTINOL], the EC50 in test [2] turned out to be 12.9 µM.

Consider `CC(C)=CCOc1c2ccoc2cc2oc(=O)ccc12` [ISOIMPERATORIN], for which the figures for the EC50 in test [1], in test [2] and in test [3] were 3.5 µM, 9.2 µM and greater than 50 µM, respectively.

As to `COC(=O)c1ccc(O)cc1O` [METHYL 2,4-DIHYDROXYBENZOATE], the figures for the EC50 in test [1] and in test [3] were 35.5 µM and greater than 50 µM, respectively.

For `CCCCCCCC/C=C\CCCCCCCC(=O)O` [OLEIC ACID], the EC50 in test [2] was determined as 9.5 µM.

Consider `CC(C)=CCOc1c2occc2cc2ccc(=O)oc12` [PENTOSALEN], for which the values for the EC50 in test [1] and in test [3] were 8.4 µM and greater than 50 µM, respectively.

`CC1(C)C=Cc2cc3ccc(=O)oc3cc2O1` [XANTHYLETIN]: the EC50 in test [2] stood at 8 µM.
